Experimental data published in ChEMBL document CHEMBL3853340, “Dihydropyrimidinones and -thiones with improved activity against human polyomavirus family members” (Bioorg Med Chem Lett, 2016).

Assays:
[1] = Cytotoxicity against human RMS13 cells assessed as cell growth inhibition after 24 hrs by cell titer-glo assay; format: toxicity, cell-based
Summary of the method: (§1)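 Growth of MCF7 breast cancer cells and RMS13 rhabdomyosarcoma cells measured in the presence of compound. Values are the means ± SD of 2 independent experiments, each run in triplicate.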

[2] = Cytotoxicity against human MCF7 cells assessed as cell growth inhibition after 48 hrs by cell titer-glo assay; format: toxicity, cell-based; summary of the method: as §1
Homo sapiens [3] = test: Inhibition of human Hsp70 expressed in Escherichia coli BL21(DE3) assessed as suppression of Hdj2-activated ATPase activity at 100 uM dosed 15 mins after Hsp70 and Hdj2 pre-incubation and measured after 60 mins by TLC based steady state ATPase assay relative to control
Summary of the method: (§2)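 Hsp70 ATPase activity measured with Hdj2 (Hsp40) at a 1:0.5 Hsp70:Hsp40 molar ratio. Activity was normalized to DMSO-matched reactions lacking compound. Values are the means of three independent experiments.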

Homo sapiens [4] = organism: Homo sapiens; test: Inhibition of human Hsp70 expressed in Escherichia coli BL21(DE3) assessed as suppression of ATPase activity at 100 uM after 60 mins by TLC based steady state ATPase assay relative to control
Summary of the method: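 Hsp70 ATPase activity measured without cochaperone. Activity was normalized to reactions with no compound but an equal amount of DMSO. Values are the means of three independent experiments.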

[5] = biological target: Large T antigen (Simian virus 40) (UniProt P03070); test: Inhibition of ATPase activity of SV40 T antigen expressed in baculovirus at 10 uM by antibody affinity chromatography relative to control; details: Betapolyomavirus macacae
Summary of the method: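 Purified T antigen ATPase activity measured with test agent at a final concentration of 10 μM. Activity was normalized to reactions with no compound but an equal amount of DMSO. Values are the means of three independent experiments.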

BK polyomavirus = test: Antiviral activity against BK polyomavirus Gardner infected in human HFF cells assessed as reduction in DNA copy number after 7 days by PCR analysis; format: functional, cell-based; details: Betapolyomavirus hominis, 168 h
Summary of the method: (§3)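 BK virus replication and viability measured in human foreskin fibroblasts. EC50 is the concentration giving 50% activity. CC50 is the concentration killing 50% of viable cells. Values come from two independent experiments.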

JC polyomavirus = test: Antiviral activity against JC polyomavirus MAD-4 infected in grivet COS7 cells assessed as reduction in DNA copy number after 7 days by PCR analysis; format: functional, cell-based; details: MAD-4, COS-7, 168 h
Summary of the method: (§4)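 JC virus replication and viability measured in COS7 green monkey kidney cells. EC50 is the concentration giving 50% activity. CC50 is the concentration killing 50% of viable cells. Values come from two independent experiments.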

[6] = Cytotoxicity against BK polyomavirus Gardner infected-human HFF cells assessed as reduction in cell viability after 7 days by cell titer-glo assay; format: toxicity, cell-based; details: for CC50: hff, 168 h; for CC50 at 168 h: HFF cells infected with BK polyomavirus Gardner; summary of the method: as §3
[7] = Cytotoxicity against JC polyomavirus MAD-4 infected grivet COS7 cells assessed as reduction in cell viability after 7 days by cell titer-glo assay; format: toxicity, cell-based; details: chlorocebus aethiops, cos-7, 168 h; summary of the method: as §4
[8] = Specificity index, ratio of CC50 for grivet COS7 cells to EC50 for JC polyomavirus MAD-4 infected in grivet COS7 cells; design: species or system COS-7
[9] = Partition coefficient, logP of the compound; format: physicochemical; details: octanol/water
[10] = Distribution coefficient, logD of the compound; format: physicochemical; details: octanol/water
Homo sapiens [11] = test: Activation of human Hsp70 expressed in Escherichia coli BL21(DE3) assessed as stimulation of Hdj2-activated ATPase activity at 100 uM dosed 15 mins after Hsp70 and Hdj2 pre-incubation and measured after 60 mins by TLC based steady state ATPase assay relative to control; summary of the method: as §2

Large T antigen (Simian virus 40), sequence (P03070 whole entry): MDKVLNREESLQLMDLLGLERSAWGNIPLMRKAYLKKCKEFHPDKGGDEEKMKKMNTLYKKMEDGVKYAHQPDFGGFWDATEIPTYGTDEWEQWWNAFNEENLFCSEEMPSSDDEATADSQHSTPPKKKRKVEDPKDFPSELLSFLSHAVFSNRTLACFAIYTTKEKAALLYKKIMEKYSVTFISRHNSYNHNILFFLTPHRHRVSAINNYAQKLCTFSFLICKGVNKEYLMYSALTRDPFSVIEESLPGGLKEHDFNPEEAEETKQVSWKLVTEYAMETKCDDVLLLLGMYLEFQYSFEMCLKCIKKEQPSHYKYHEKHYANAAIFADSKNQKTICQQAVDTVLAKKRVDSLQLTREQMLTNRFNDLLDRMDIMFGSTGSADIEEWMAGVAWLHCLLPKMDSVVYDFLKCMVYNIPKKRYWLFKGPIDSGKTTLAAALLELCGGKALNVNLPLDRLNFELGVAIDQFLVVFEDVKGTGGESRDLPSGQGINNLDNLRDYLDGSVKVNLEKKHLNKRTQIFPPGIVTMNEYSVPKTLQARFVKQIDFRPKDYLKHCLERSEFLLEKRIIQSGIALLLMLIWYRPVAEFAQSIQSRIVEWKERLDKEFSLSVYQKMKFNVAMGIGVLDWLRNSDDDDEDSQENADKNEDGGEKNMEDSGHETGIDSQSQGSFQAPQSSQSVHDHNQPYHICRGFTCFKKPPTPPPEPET

fold change (FC) (Homo sapiens [4])	fold change (FC) [5]	Compound	GI50 at 24 h [1] [µM]	GI50 at 48 h [2] [µM]	fold change (FC) (Homo sapiens [3])	further results
–	–	CCCCCCN(C(=O)CCCCCN1C(=O)NC(c2ccc(-c3ccccc3)cc2)C(C(=O)OCc2ccccc2)=C1C)C(C(=O)NCCCC)c1ccc(OCC(=O)OC)c(C(=O)OC)c1 (stereo not given)	13	6	–	–
–	1.5	CC1=C(C(=O)OCc2ccccc2)C(c2ccc(-c3ccccc3)cc2)NC(=O)N1CCCCCC(=O)O (stereo not given)	120	–	–	fold change (FC) (Homo sapiens [11]): 1.5
–	7.7	CC1=C(C(=O)OCc2ccccc2)C(c2ccc(-c3ccccc3C)cc2)NC(=S)N1Cc1ccc(-c2nnn[nH]2)cc1 (stereo not given)	68	160	3.7	–
1.3	7.5	CC1=C(C(=O)OCc2ccccc2)C(c2ccc(-c3ccccc3C)cc2)N(Cc2ccc(-c3nnn[nH]3)cc2)C(=S)N1 (stereo not given)	62	–	4.8	–
–	2.1	CC1=C(C(=O)OCc2ccccc2)C(c2ccc(-c3ccccc3)cc2)NC(=S)N1CCCCCc1nnn[nH]1 (stereo not given)	110	–	1.7	–
1.2	2.3	CC1=C(C(=O)OCc2ccccc2)C(c2ccc(-c3ccccc3)cc2)N(Cc2ccc(-c3nnn[nH]3)cc2)C(=O)N1 (stereo not given)	–	–	5	–
1.2	1.4	CC1=C(C(=O)OCc2ccccc2)C(c2ccc(-c3ccccc3)cc2)NC(=O)N1CCCCCc1nnn[nH]1 (stereo not given)	–	–	1.3	EC50 (BK polyomavirus): 3.9 µM; EC50 (JC polyomavirus): 3.5 µM; CC50 at 168 h [6]: > 67 µM; CC50 [7]: 24 µM
1.4	2.1	CC1=C(C(=O)OCc2ccccc2)C(c2ccc(-c3ccccc3C)cc2)NC(=O)N1CCCCCc1nnn[nH]1 (stereo not given)	100	72	3	–
–	–	Nc1ccn(C[C@@H](CO)OCP(=O)(O)O)c(=O)n1.O.O [CIDOFOVIR]	–	–	–	EC50 (BK polyomavirus): 1.1 µM; EC50 (JC polyomavirus): 2 µM; CC50 at 168 h [6]: > 100 µM; CC50 [7]: 49 µM; Ratio CC50/EC50 [8]: 24
–	2	CC1=C(C(=O)OCc2ccccc2)C(c2ccc(-c3ccccc3)cc2)NC(=O)N1Cc1ccc(-c2nnn[nH]2)cc1 (stereo not given)	96	160	5	–
1.4	5.5	CC1=C(C(=O)OCc2ccccc2)C(c2ccc(-c3ccccc3)cc2)NC(=S)N1Cc1ccc(-c2nnn[nH]2)cc1 (stereo not given)	87	140	4.5	–
–	–	CC1=C(C(=O)OCc2ccccc2)C(c2ccc(-c3ccccc3C)cc2)NC(=O)N1Cc1ccc(-c2nnn[nH]2)cc1 (stereo not given)	73	140	–	EC50 (BK polyomavirus): 1.7 µM; EC50 (JC polyomavirus): 4.2 µM; CC50 [6]: 20 µM; CC50 [7]: 21 µM
–	1.5	CC1=C(C(=O)OCc2ccccc2)C(c2ccc(-c3ccccc3)cc2)NC(=S)N1CCCCCC(=O)O (stereo not given)	100	–	–	–
–	1.6	CC1=C(C(=O)OCc2ccccc2)C(c2ccc(-c3ccccc3)cc2)N(CCCCCC(=O)O)C(=S)N1 (stereo not given)	110	–	–	–
–	4.7	CC1=C(C(=O)OCc2ccccc2)C(c2ccc(-c3ccccc3C)cc2)NC(=S)N1CCCCCc1nnn[nH]1 (stereo not given)	100	–	2.5	–

Compound	fold change (FC) (Homo sapiens [4])	fold change (FC) [5]	GI50 at 24 h [1] [µM]	GI50 at 48 h [2] [µM]	fold change (FC) (Homo sapiens [3])	further results
CC1=C(C(=O)OCc2ccccc2)C(c2ccc(-c3ccccc3)cc2)N(Cc2ccc(-c3nnn[nH]3)cc2)C(=S)N1 (stereo not given)	1.7	4.5	72	110	5.3	EC50 (BK polyomavirus): 1.8 µM; EC50 (JC polyomavirus): 0.75 µM; CC50 [6]: 17 µM; CC50 [7]: 18 µM; Ratio CC50/EC50 [8]: 23; logP [9]: 6.4; logD [10]: 4.8
